The test system of assay [1] is INS1. The experiment in a line: Protection against tunicamycin induced endoplasmic reticulum stress in rat INS-1 cells assessed as increase in cell viability after 3 days by CellTiter-Glo assay relative to control. Type of assay: functional. The procedure, abridged: (§1)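 INS-1 cells at 3×10^3/well (384-well) co-treated with Tm 0.1 µg/mL and compound for 72 h; CellTiter-Glo ATP luminescence. Activity is % rescue, with Tm alone = 0% and DMSO without Tm = 100%. EC50 from ten 2-fold serial dilutions by curve fit; triplicate.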

The test system of assay [2] is INS1. Put plainly: Protection against tunicamycin induced endoplasmic reticulum stress in rat INS-1 cells assessed as increase in cell viability after 3 days by CellTiter-Glo assay. Conditions: INS1, 72 h. It counts as functional, cell-based. The procedure, abridged: as §1
Assay [3] deals with INS1. The experiment in a line: Protection against tunicamycin induced endoplasmic reticulum stress in rat INS-1 cells assessed as increase in cell viability at 5 uM after 72 hrs by CellTiter-Glo assay. It counts as functional, cell-based.
In assay [4] the test system is INS1. Put plainly: Protection against tunicamycin induced endoplasmic reticulum stress in rat INS-1 cells assessed as increase in cell viability at 30 uM after 72 hrs by CellTiter-Glo assay. Type of assay: functional, cell-based.

Active and inactive are the calls of the source. The calls are words filed in the database; no cut-off is given here.

For `OC[C@@H]1CCCN1c1nc(NCCc2ccccc2Cl)c2ccccc2n1`, the “%max” value with INS1 [1] was 50.6%. The concentration giving a half-maximal response (EC50) in the assay on INS1 [2] worked out at 1440 nM.
The matching figures for `OC[C@@H]1CCCN1c1nc(NCCc2ccccc2)c2ccccc2n1`: 54.4% and 480 nM.
In the case of `COc1ccc(CNc2nc(N3CCC[C@H]3CO)nc3ccccc23)cc1OC`, the “%max” value in the assay on INS1 [1] was found to be 44.9%. In addition, the EC50 with INS1 [2] came out at 1850 nM.
The matching figures for `COc1ccccc1CCNc1nc(N2CCC[C@H]2CO)nc2ccccc12`: 56.6% and 3560 nM.
The matching figures for `OC[C@@H]1CCCN1c1nc(NCCc2ccccc2F)c2ccccc2n1`: 52.5% and 1700 nM.
The like results for `COc1cccc(CCNc2nc(N3CCC[C@H]3CO)nc3ccccc23)c1` were, in that order, 54.9% and 1510 nM.
`OC[C@@H]1CCCN1c1nc(NCCc2ccccc2Br)c2ccccc2n1`: the “%max” value in the assay with INS1 [1] is 39%. In addition, the EC50 in the assay with INS1 [2] came out at 1880 nM.
The matching figures for `OC[C@@H]1CCCN1c1nc(NCCc2ccc(F)cc2)c2ccccc2n1`: 56.2% and 2130 nM.
Consider `OC[C@@H]1CCCN1c1nc(NCCc2ccc(Cl)cc2)c2ccccc2n1`, for which the “%max” value in the assay on INS1 [1] is listed as 57.3%. The EC50 in the assay on INS1 [2] stood at 510 nM.
Consider `OC[C@@H]1CCCN1c1nc(NCCc2cccc(F)c2)c2ccccc2n1`, for which the “%max” value in the assay with INS1 [1] stood at 51.3%. Further, the EC50 in the assay with INS1 [2] stood at 1150 nM.
Take `COc1ccc(CNc2nc(N3CCCCC3CO)nc3ccccc23)cc1OC` (configuration not stated): the “%max” value in the assay on INS1 [1] turned out to be 69.4%. Further, the EC50 in the assay on INS1 [2] is 3640 nM.
`OC[C@@H]1CCCN1c1nc(NCCc2ccc(Br)cc2)c2ccccc2n1`: the “%max” value with INS1 [1] is on record as 44.1%. Also, the EC50 in the assay with INS1 [2] is 650 nM.
The like results for `OCC1CCCCN1c1nc(NCc2ccccc2)c2ccccc2n1` (configuration not stated) were, in that order, 56.4% and 230 nM.
Take `Cc1ccc(CCNc2nc(N3CCC[C@H]3CO)nc3ccccc23)cc1`: in the assay on INS1 [1], the “%max” value turned out to be 34.2%. Also, in the assay with INS1 [2], the concentration giving a half-maximal response (EC50) was 660 nM.
Consider `OC[C@@H]1CCCN1c1nc(NCCc2cccc(Br)c2)c2ccccc2n1`, for which, in the assay with INS1 [1], the “%max” value is 53.2%. The EC50 in the assay with INS1 [2] was found to be 780 nM.
As to `COc1ccc(CNc2nc(N3CCC[C@H]3CO)nc3ccccc23)cc1`, the “%max” value in the assay with INS1 [1] is listed as 57.2%. Also, the EC50 in the assay with INS1 [2] was determined as 4050 nM.
As to `OCC1CCCCN1c1nc(NCc2ccc(Cl)cc2)c2ccccc2n1` (configuration not stated), the “%max” value in the assay on INS1 [1] was 54.7%. Moreover, the EC50 with INS1 [2] came out at 210 nM.
The like results for `OC[C@@H]1CCCN1c1nc(NCCc2cccc(Cl)c2)c2ccccc2n1` were, in that order, 51.5% and 1050 nM.
On to `COc1ccc(CNc2nc(N3CCCC[C@@H]3CO)nc3ccccc23)cc1`, for which, in the assay on INS1 [3], the result was Active.
As for `COc1ccc(CNc2nc(N3CCCC[C@H]3CO)nc3ccccc23)cc1`, the result in the assay with INS1 [3] was Active.
Regarding `Nc1nnc(Sc2cc(-n3cccc3)c(Cl)cc2[N+](=O)[O-])[nH]1`, the result with INS1 [4] was Active.
`OCC1CCCCN1c1nc(NCCc2ccccc2Br)c2ccccc2n1` (racemic): the “%max” value in the assay on INS1 [1] was 44.2%. The EC50 with INS1 [2] was determined as 1410 nM.
With `OCC1CCCCN1c1nc(NCCc2ccc(F)cc2)c2ccccc2n1` (racemic), the “%max” value in the assay with INS1 [1] is 47.5%. Besides, in the assay on INS1 [2], the half-maximal effective concentration (EC50) came out at 310 nM.
The like results for `Cc1ccc(CCNc2nc(N3CCCCC3CO)nc3ccccc23)cc1` (racemic) were, in that order, 33.6% and 140 nM.
The like results for `OCC1CCCCN1c1nc(NCCc2ccc(Cl)cc2)c2ccccc2n1` (racemic) were, in that order, 57.6% and 170 nM.
The like results for `OCC1CCCCN1c1nc(NCCc2ccccc2F)c2ccccc2n1` (racemic) were, in that order, 60.3% and 1460 nM.
For `OCC1CCCCN1c1nc(NCCc2ccccc2)c2ccccc2n1` (racemic), the “%max” value in the assay on INS1 [1] was determined as 55.7%. In addition, the EC50 with INS1 [2] was found to be 360 nM.
`COc1cccc(CCNc2nc(N3CCCCC3CO)nc3ccccc23)c1` (racemic): the “%max” value with INS1 [1] came to 69.2%. In the assay on INS1 [2], the EC50 came out at 2590 nM.
`OCC1CCCCN1c1nc(NCCc2cccc(Br)c2)c2ccccc2n1` (racemic): the “%max” value in the assay with INS1 [1] is listed as 51.7%. Further, the concentration for a half-maximal effect (EC50) in the assay on INS1 [2] was determined as 770 nM.
The like results for `OCC1CCCCN1c1nc(NCCc2cccc(Cl)c2)c2ccccc2n1` (racemic) were, in that order, 46.2% and 790 nM.
The matching figures for `OCC1CCCCN1c1nc(NCCc2cccc(F)c2)c2ccccc2n1` (racemic): 57.3% and 1880 nM.
The like results for `OCC1CCCCN1c1nc(NCCc2ccc(Br)cc2)c2ccccc2n1` (racemic) were, in that order, 52.8% and 340 nM.
Take `COc1ccc(CCNc2nc(N3CCCCC3CO)nc3ccccc23)cc1` (racemic): in the assay with INS1 [1], the “%max” value is reported as 58.6%. Further, the EC50 in the assay with INS1 [2] is 310 nM.
On to `OCC1CCCCN1c1nc(NCCc2ccccc2Cl)c2ccccc2n1` (racemic), for which the “%max” value with INS1 [1] is on record as 51.4%. In the assay with INS1 [2], the EC50 was found to be 470 nM.
As to `COc1ccccc1CCNc1nc(N2CCCCC2CO)nc2ccccc12` (racemic), in the assay with INS1 [1], the “%max” value was found to be 46.9%. Moreover, the EC50 in the assay on INS1 [2] was found to be 1600 nM.
